{"data": "Measurements gathered from unrelated publications", "target": "Serine/threonine-protein kinase 33 (STK33, Homo sapiens, UniProt Q9BYT3)", "note": "Lines come from different studies, so protocols differ."}
{"SMILES": "CC(=O)N1CCC(c2ccc(C(=O)NC3=NCCN3)cc2C(F)(F)F)CC1", "observed": "cell-free assay", "method": "competition with immobilised ligand", "tested at": "1 µM", "remaining binding": "100%"}
{"SMILES": "c1cncc(-c2cccc(Nc3nccc(NC4CCCCC4)n3)c2)c1", "observed": "binding", "method": "competition with immobilised ligand", "tested at": "10 µM", "remaining binding": "44%"}
{"SMILES": "CN(c1ccnc(CNc2nc(Nc3ccc4c(c3)CC(=O)N4)ncc2C(F)(F)F)n1)S(C)(=O)=O", "observed": "cell-free assay", "method": "competition with immobilised ligand", "tested at": "1 µM", "remaining binding": "15%"}
{"SMILES": "CN(C)c1ncc(F)c(-c2cnn3ncccc23)n1", "observed": "binding", "tested at": "1 µM", "remaining binding": "100%"}
{"SMILES": "O=C(NCc1ncc(C(F)(F)F)cc1Cl)c1ccc2c(c1)C1(CCS(=O)(=O)CC1)[C@H](C1CC1)N2S(=O)(=O)c1ccc(F)cc1", "observed": "cell-free assay", "method": "competition with immobilised ligand", "tested at": "1 µM", "remaining binding": "100%"}
{"SMILES": "O=C(NCC1CCOCC1)c1n[nH]cc1NC(=O)c1c(F)cccc1F", "observed": "binding", "method": "competition with immobilised ligand", "tested at": "1 µM", "remaining binding": "79%"}
{"SMILES": "c1cnn2ncc(-c3ccnc(N4CCC45COC5)n3)c2c1", "observed": "binding", "tested at": "1 µM", "remaining binding": "100%"}
{"SMILES": "CNC(=O)c1ccccc1Nc1cc(Nc2ccc(N3CCOCC3)cc2OC)ncc1C(F)(F)F", "observed": "binding", "method": "competition with immobilised ligand", "tested at": "1 µM", "remaining binding": "< 10%"}
{"SMILES": "O=C(c1ccc(Nc2ncc(Cl)c(-c3ccc(Cl)s3)n2)cc1)N1CCC(N2CCCC2)CC1", "observed": "binding", "method": "competition with immobilised ligand", "tested at": "1 µM", "remaining binding": "56%"}
{"SMILES": "N[C@@H]1CCN(c2nccc(-c3cnn4ncccc34)n2)C1", "observed": "binding", "tested at": "1 µM", "remaining binding": "100%"}
{"SMILES": "O=C(c1ccc(Nc2nccc(-c3cc4ccccc4s3)n2)cc1)N1CCC(N2CCCC2)CC1", "observed": "binding", "method": "competition with immobilised ligand", "tested at": "1 µM", "remaining binding": "100%"}
{"SMILES": "CN(CCCC(F)(F)F)c1nccc(-c2cnn3ncccc23)n1", "observed": "binding", "tested at": "1 µM", "remaining binding": "100%"}
{"SMILES": "O=C(Nc1ccc(Oc2ccc(F)cc2)cc1)N1CCc2ncccc2[C@H]1c1ccc(F)cc1", "observed": "cell-free assay", "method": "competition with immobilised ligand", "tested at": "1 µM", "remaining binding": "50%"}
{"SMILES": "COc1ncc2cc3ccccc3nc2c1C#N", "observed": "cell-free assay", "method": "competition with immobilised ligand", "tested at": "5 µM", "remaining binding": "91%"}
{"SMILES": "CNC(=O)[C@@H]1CC[C@@H](n2c(-c3ccc4cnccc4c3)nc3ccc(C(=O)NCc4cccc(C(N)=O)c4)cc32)C1", "observed": "binding", "method": "competition with immobilised ligand", "tested at": "1 µM", "remaining binding": "87%"}
{"SMILES": "CCCCN(CCCC)C(=O)CN1C[C@@H](c2cc(OC)c3c(c2)OCO3)[C@H](C(=O)O)[C@H]1CC(C)(C)CCC", "observed": "cell-free assay", "method": "competition with immobilised ligand", "tested at": "1 µM", "remaining binding": "100%"}
{"SMILES": "C=CC(=O)N1CCC(C(=O)NCC(=O)N2CCN(c3nc(-c4cnc(N)nc4C(F)F)nc(N4CCOCC4)n3)CC2)CC1", "observed": "binding", "method": "competition with immobilised ligand", "tested at": "1 µM", "remaining binding": "100%"}
{"SMILES": "Cc1cnc(Nc2ccc(C(=O)N3CCC(N4CCCC4)CC3)cc2)nc1-c1cc2ccccc2s1", "observed": "binding", "method": "competition with immobilised ligand", "tested at": "1 µM", "remaining binding": "60%"}
{"SMILES": "CNC(=O)c1ccc(Nc2ncc(C(F)(F)F)c(NCc3nccnc3N(C)S(C)(=O)=O)n2)cc1", "observed": "cell-free assay", "method": "competition with immobilised ligand", "tested at": "0.1 µM", "remaining binding": "68%"}
{"SMILES": "C[C@@H]1CCN(c2nccc(-c3cnn4ncccc34)n2)C1", "observed": "binding", "tested at": "1 µM", "remaining binding": "88%"}
{"SMILES": "FC(F)(F)Oc1cccc(-c2cnc3ccc(-c4ccncc4)nn23)c1", "observed": "binding", "method": "competition with immobilised ligand", "tested at": "5 µM", "remaining binding": "72%"}
{"SMILES": "C[C@@H](c1cccc(C#N)c1)n1cc(Cl)cc(C(N)=O)c1=N", "observed": "cell-free assay", "method": "competition with immobilised ligand", "tested at": "1 µM", "remaining binding": "100%"}
{"SMILES": "CC1CCCN1c1nccc(-c2cnn3ncccc23)n1 (centres unmarked)", "observed": "binding", "tested at": "1 µM", "remaining binding": "100%"}
